Results published in ChEMBL document CHEMBL1140765, “Synthesis and biological evaluation of 2-trifluoromethyl/sulfonamido-5,6-diaryl substituted imidazo[2,1-b]-1,3,4-thiadiazoles: a novel class of cyclooxygenase-2 inhibitors” (Bioorg Med Chem, 2008).

Assays:
[1] = test system: Rattus norvegicus; assay: Antiinflammatory activity in Albino rat assessed as reduction of carrageenan-induced paw edema volume at 10 mg/kg, po after 2 hrs; assay type: functional; parameters: scale not given: the % may be the effect or the level left
Method in brief: (§1)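 Male albino rats, six per group, were dosed orally. One hour later they received a subplantar injection of 0.05 mL of 1% carrageenan in 0.9% sterile solution into the left hind paw. Paw volume was read by digital plethysmometer at 0, 2 and 4 h. Percent reduction was calculated as (1 − treated/vehicle control edema volume) × 100, and values are given as mean ± SE.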

[2] = biological target: T1, Prostaglandin G/H synthase 1 (Ovis aries) (UniProt P05979); assay: Inhibition of ovine COX1 at 10 uM
T1 sequence (whole entry): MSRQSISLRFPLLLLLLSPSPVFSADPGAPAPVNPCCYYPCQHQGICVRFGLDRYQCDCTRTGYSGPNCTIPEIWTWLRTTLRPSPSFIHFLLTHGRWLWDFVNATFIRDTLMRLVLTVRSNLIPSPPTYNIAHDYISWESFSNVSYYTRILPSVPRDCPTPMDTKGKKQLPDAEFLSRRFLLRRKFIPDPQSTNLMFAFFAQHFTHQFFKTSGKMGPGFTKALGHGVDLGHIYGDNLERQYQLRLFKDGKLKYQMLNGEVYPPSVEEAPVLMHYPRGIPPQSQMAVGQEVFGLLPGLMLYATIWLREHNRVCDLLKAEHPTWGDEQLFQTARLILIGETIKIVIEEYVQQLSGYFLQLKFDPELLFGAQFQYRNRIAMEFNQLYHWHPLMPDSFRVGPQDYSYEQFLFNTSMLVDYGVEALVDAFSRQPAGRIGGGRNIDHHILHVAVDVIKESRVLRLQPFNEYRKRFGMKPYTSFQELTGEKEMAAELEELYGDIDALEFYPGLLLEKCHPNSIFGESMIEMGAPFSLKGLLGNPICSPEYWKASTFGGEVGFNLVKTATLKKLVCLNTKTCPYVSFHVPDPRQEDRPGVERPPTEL
Method in brief: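 Ovine COX-1 activity was measured with a colorimetric inhibitor assay kit that reads the enzyme's peroxidase component. Oxidized TMPD was monitored at 590 nm during reduction of PGG2 to PGH2. Runs were done in duplicate.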

[3] = test system: Rattus norvegicus; assay: Antiinflammatory activity in Albino rat assessed as reduction of carrageenan-induced paw edema volume at 10 mg/kg, po after 4 hrs; assay type: functional; parameters: scale not given: the % may be the effect or the level left; method in brief: as §1
[4] = biological target: T2, Prostaglandin G/H synthase 1 (Ovis aries, UniProt P05979); assay: Inhibition of ovine COX1
T2 sequence (P05979 whole entry): T1 sequence (whole entry)
Method in brief: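 Ovine enzyme, colorimetric kit assay read through the peroxidase component: oxidised TMPD appearing during PGG2 to PGH2 reduction monitored at 590 nm; values reported as IC50 in µM, duplicate experiments.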

| SMILES | Activity [1] [%] | inhibition [2] [%] | Activity [3] [%] | IC50 [4] [µM] |
| --- | --- | --- | --- | --- |
| COc1ccc(-c2c(-c3ccc(F)cc3)nc3sc(S(N)(=O)=O)nn23)cc1 | 43.49 | 12.9 | 51.72 | – |
| Cc1ccc(-c2cc(C(F)(F)F)nn2-c2ccc(S(N)(=O)=O)cc2)cc1 [CELECOXIB] | 48.31 | – | 64.83 | – |
| COc1ccc(-c2c(-c3ccc(SC)cc3)nc3sc(C(F)(F)F)nn23)cc1 | 42.38 | 10.5 | 66.16 | – |
| COc1ccc(-c2c(-c3ccccc3)nc3sc(C(F)(F)F)nn23)cc1 | 29.62 | 30.6 | 42.32 | – |
| COc1ccc(-c2c(-c3ccc(S(C)(=O)=O)cc3)nc3sc(S(N)(=O)=O)nn23)cc1 | 54.28 | 13.3 | 61.29 | > 50 |
| COc1ccc(-c2nc3sc(C(F)(F)F)nn3c2-c2ccc(OC)cc2)cc1 | 38.03 | 15.5 | 48.78 | – |
| CSc1ccc(-c2nc3sc(C(F)(F)F)nn3c2-c2ccccc2)cc1 | 37.64 | 14.2 | 54.16 | – |
| CS(=O)(=O)c1ccc(-c2nc3sc(C(F)(F)F)nn3c2-c2ccccc2)cc1 | 46.73 | 8.6 | 70.09 | > 50 |
| COc1ccc(-c2nc3sc(S(N)(=O)=O)nn3c2-c2ccc(OC)cc2)cc1 | 24.68 | 28.1 | 37.05 | – |
